From paper PMC9727797 (Molecular Biology of the Cell, 2022) come the findings set out here.

For one test, the target named is T1, KIF15-N700 (Homo sapiens, UniProt Q9NS87).
T1 sequence (Q9NS87 1-700 limits assumed): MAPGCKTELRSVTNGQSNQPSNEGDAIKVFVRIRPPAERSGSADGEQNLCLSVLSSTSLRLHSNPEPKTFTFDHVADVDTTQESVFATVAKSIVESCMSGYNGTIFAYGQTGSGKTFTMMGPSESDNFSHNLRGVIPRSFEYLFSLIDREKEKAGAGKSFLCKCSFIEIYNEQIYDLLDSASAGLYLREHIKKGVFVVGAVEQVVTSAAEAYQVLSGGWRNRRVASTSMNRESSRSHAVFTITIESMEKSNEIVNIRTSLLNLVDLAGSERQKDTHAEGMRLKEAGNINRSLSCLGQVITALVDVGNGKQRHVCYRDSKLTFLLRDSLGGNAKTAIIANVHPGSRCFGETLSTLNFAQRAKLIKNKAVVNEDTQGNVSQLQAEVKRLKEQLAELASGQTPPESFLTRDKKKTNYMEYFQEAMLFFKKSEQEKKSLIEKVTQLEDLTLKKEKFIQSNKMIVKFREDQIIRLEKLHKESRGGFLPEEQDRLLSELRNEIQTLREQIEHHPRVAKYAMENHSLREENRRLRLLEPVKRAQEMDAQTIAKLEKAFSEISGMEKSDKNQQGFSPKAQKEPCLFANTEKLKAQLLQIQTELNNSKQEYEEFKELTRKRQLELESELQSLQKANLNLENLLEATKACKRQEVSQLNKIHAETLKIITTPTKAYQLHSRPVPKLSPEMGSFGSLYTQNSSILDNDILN
The test is described as follows: Microtubule gliding assay. It is filed as biochemical. Conditions: 25 µM, singlicate. An outline of the steps: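 His6-KIF15-N700 was expressed in High Five insect cells, then purified by Ni-NTA and Superdex 200 gel filtration. Microtubule gliding was imaged every 5 s for 1 min at 100×. Velocity was taken as distance travelled in 1 min, from ≥15 microtubules at each of three slide locations (n ≥ 50 per slide). Concentration-response curves used eight concentrations from 10 nM up to 30 or 100 µM, in triplicate. Single-point derivative tests used 25 µM.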

The subject of a further test is KIRC-1 cells. The test is described as follows: Preanaphase spindle monopolarity, KIRC-1 cells. The class given is cell-based, human. Conditions: 25 µM. An outline of the steps: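 TP53–/– RPE-1 and KIRC-1 cells were grown in DMEM with 10% FBS, penicillin and streptomycin; KIRC-1 medium also contained 10 μM STLC. Cells on coverslips were treated overnight with increasing test-compound concentrations or DMSO. They were then methanol-fixed and stained for KIF15, tubulin and DNA. Preanaphase spindles were scored monopolar or bipolar, in triplicate with n = 100 per replicate (± SEM).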

For another test, the system named is TP53–/– RPE-1 cells. The test is described as follows: STLC selection. It is filed as cell-based, human. Particulars: 24 d; 10 μM STLC; some cells acquired resistance and formed colonies.
Another test deals with RPE-1 cells. The test is described as follows: Live cell imaging of metaphase duration. It is filed as cell-based, human. Conditions: Munesib-1 50 µM, Fift-IN and GW108X 25 µM.

For `CSc1ncc2c(n1)-c1ccc(C(=O)O)cc1N(C)S2(=O)=O` [M-201, 6-methyl-2-(methylthio)-6H-benzo[c]pyrimido[4,5-e][1,2]thiazine-8-carboxylic acid 5,5-dioxide], the “% inhibition of KIF15 microtubule gliding activity” value on KIF15-N700 is “blocked KIF15 activity as effectively as Munesib-1”. The same measure, in the same setting: the entry for `CSc1ncc2c(n1)-c1ccc(CO)cc1N(C)S2(=O)=O` [M-206, 8-(hydroxymethyl)-6-methyl-2-(methylthio)-6H-benzo[c]pyrimido[4,5-e][1,2]thiazine 5,5-dioxide] is “blocked KIF15 activity as effectively as Munesib-1”. Turning to `CSc1ncc2c(n1)-c1ccc(C(=O)N3CCNCC3)cc1N(C)S2(=O)=O` [M-205, (6-methyl-2-(methylthio)-5,5-dioxido-6H-benzo[c]pyrimido[4,5-e][1,2]thiazin-8-yl)(piperazin-1-yl)methanone], in the test with KIRC-1 cells, the “monopolarity index compared with the parent compound” value is on record as “substantially increased the monopolarity index”. Regarding `N[C@@H](CSC(c1ccccc1)(c1ccccc1)c1ccccc1)C(=O)O` [STLC, S-trityl-L-cysteine], the “cell killing by STLC alone” value in the test with TP53–/– RPE-1 cells was “killed the majority”. With `O=C1Nc2ccc(C(=O)c3ccco3)cc2/C1=C/c1cc(Cl)c(O)c(Cl)c1` [GW108X, reference compound], the “metaphase duration (metaphase plate formation until anaphase onset)” value in the test with RPE-1 cells is “significant increase in metaphase duration”.
